Assay results from ChEMBL document CHEMBL3244069, “Synthesis and biological activities of arginine-vasopressin analogues designed from a conformation-activity approach” (1979).
The source made the active and inactive calls. The rule behind the calls is not given here. Bridge positions count the residues as written; N and C are the ends. Square brackets hold non-standard residues; d marks the D form. Peptide text beside a SMILES is read from it. ΔPro = O=C(O)[C@@H]1C=CCN1; Mpa = O=C(O)CCS

Experiments:
Rattus norvegicus [1] = assay: Antidiuretic effect in Brattleboro rat assessed as maximal depressions of urine flow after single intravenous bolus injection; format: functional
Rattus norvegicus [2] = assay: Induction in blood pressure in rat after single intravenous bolus injection; format: functional
Method in brief: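 Pressor assay in anesthetized male rats following the U.S. Pharmacopeia procedure. Specific activity obtained by the Schild four-point design against the U.S.P. posterior pituitary reference standard; results in units/mg on anhydrous peptide weight.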

Gallus gallus = assay: Reduction in vasomotor depression in chicken after single intravenous bolus injection; format: functional
Method in brief: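 Avian vasodepressor assay in conscious chickens (Coon method per U.S. Pharmacopeia, modified by Munsick et al.). Four-point Schild design against the U.S.P. posterior pituitary reference standard; results in units/mg on anhydrous weight.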

Rattus norvegicus [3] = species on record: Rattus norvegicus; assay: Induction in uterus contraction in isolated rat uterine horns in vitro
Rattus norvegicus [4] = assay: Induction in blood pressure in rat at 4.2 x 10^-11 mol, single intravenous bolus injection; format: functional, organism-based
Method in brief: (§1)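 Six male Sprague-Dawley rats (250–275 g), Inactin 10 mg/100 g i.p., hydrated to 8% body weight; carotid, jugular and bladder cannulated, 37 °C. Inulin/mannitol/NaCl infusion (300 mosm) ~10 mL/h, 60 min equilibration. Blood pressure from the carotid; urine volume weighed, four postinjection samples; GFR from inulin (anthrone); sodium by flame photometry.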

Rattus norvegicus [5] = assay: Reduction in urine flow in Sprague-Dawley rat at 4.2 x 10^-11 mol, single intravenous bolus injection; format: functional, organism-based; method in brief: as §1
Rattus norvegicus [6] = assay: Reduction in fractional excretion of sodium in Sprague-Dawley rat at 4.2 x 10^-11 mol, single intravenous bolus injection; format: functional, organism-based; method in brief: as §1
Rattus norvegicus [7] = assay: Increase in urine osmolality in Sprague-Dawley rat measured per liter at 4.2 x 10^-11 mol, single intravenous bolus injection (reference value: 200 mosm); format: functional
Rattus norvegicus [8] = assay: Decrease in glomerular filtration rate in Sprague-Dawley rat at 1.6 x 10^-12 mol, single intravenous bolus injection
Rattus norvegicus [9] = assay: Induction in blood pressure in rat at 1.6 x 10^-12 mol, single intravenous bolus injection; format: functional, organism-based
Method in brief: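 Hydrated, Inactin-anesthetized male Sprague-Dawley rats with carotid artery cannulated; arterial pressure recorded on a physiograph after a single intravenous bolus of 1.6×10^-12 mol (21 microunits).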

Rattus norvegicus [10] = assay: Reduction in urine flow in Sprague-Dawley rat at 1.6 x 10^-11 mol, single intravenous bolus injection; format: functional, organism-based; settings: in the assay text read “1.6 x 10^-12 mol” for “1.6 x 10^-11 mol”
Method in brief: (§2)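 Renal clearance in six male Sprague-Dawley rats, 250–275 g, under Inactin (10 mg/100 g ip), hydrated to 8% body weight with 2% ethanol/0.5% glucose. Infusion of 3% inulin, 1% mannitol, 0.6% NaCl, 2% alcohol at about 10 mL/h; 60 min equilibration; body temperature 37 °C. Urine volume determined gravimetrically, GFR from inulin (anthrone method), Na/K by flame photometry.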

Rattus norvegicus [11] = assay: Reduction in fractional excretion of sodium in Sprague-Dawley rat at 1.6 x 10^-11 mol, single intravenous bolus injection; format: functional, organism-based; settings: in the assay text read “1.6 x 10^-12 mol” for “1.6 x 10^-11 mol”; method in brief: as §2
Rattus norvegicus [12] = assay: Decrease in glomerular filtration rate in Sprague-Dawley rat at 1.6 x 10^-11 mol, single intravenous bolus injection; format: functional, organism-based; settings: in the assay text read “1.6 x 10^-12 mol” for “1.6 x 10^-11 mol”; method in brief: as §2
Rattus norvegicus [13] = assay: Increase in urine osmolality in Sprague-Dawley rat measured per liter at 1.6 x 10^-12 mol, single intravenous bolus injection (reference value: 200 mosm)

Row | SMILES | Activity (Rattus norvegicus [1]) [U/mg] | Activity (Rattus norvegicus [2]) [U/mg] | Activity (Gallus gallus) [U/mg] | Activity (Rattus norvegicus [3]) [U/mg] | Activity (Rattus norvegicus [4]) | inhibition (Rattus norvegicus [5]) | inhibition (Rattus norvegicus [6]) | Activity (Rattus norvegicus [7]) [milliosmole] | inhibition (Rattus norvegicus [8]) | Activity (Rattus norvegicus [9]) | inhibition (Rattus norvegicus [10]) | inhibition (Rattus norvegicus [11]) | inhibition (Rattus norvegicus [12]) | Activity (Rattus norvegicus [13]) [milliosmole]
1 | N=C(N)NCCC[C@H](NC(=O)[C@@H]1CCCN1C(=O)[C@@H]1CSSCCC(=O)N[C@@H](Cc2ccccc2)C(=O)N[C@@H](Cc2ccccc2)C(=O)N[C@@H](CCC(N)=O)C(=O)N[C@@H](CC(N)=O)C(=O)N1)C(=O)NCC(N)=O ([Mpa]FFQNCPRG-NH2; disulfide 1-6) | 810 | 29 | <1 | 0.3 |  |  |  |  |  |  |  |  |  | 
2 | N=C(N)NCCC[C@H](NC(=O)[C@@H]1CCCN1C(=O)[C@@H]1CSSC[C@H](N)C(=O)N[C@@H](Cc2ccc(O)cc2)C(=O)N[C@@H](Cc2ccccc2)C(=O)N[C@@H](CCC(N)=O)C(=O)N[C@@H](CC(N)=O)C(=O)N1)C(=O)NCC(N)=O [VASOPRESSIN] | 503 | 487 | 100 | 12 | Active | Active | Active | 700 | Active |  |  |  |  | 
3 | N=C(N)NCCC[C@H](NC(=O)[C@@H]1C=CCN1C(=O)[C@@H]1CSSCCC(=O)N[C@@H](Cc2ccccc2)C(=O)N[C@@H](Cc2ccccc2)C(=O)N[C@@H](CCC(N)=O)C(=O)N[C@@H](CC(N)=O)C(=O)N1)C(=O)NCC(N)=O ([Mpa]FFQNC[ΔPro]RG-NH2; disulfide 1-6) | 13000 |  | 2.9 | 6 |  |  |  |  |  | inactive | Active | Active | Active | 700
4 | N=C(N)NCCC[C@H](NC(=O)[C@@H]1C=CCN1C(=O)[C@@H]1CSSCCC(=O)N[C@@H](Cc2ccc(O)cc2)C(=O)N[C@@H](Cc2ccccc2)C(=O)N[C@@H](CCC(N)=O)C(=O)N[C@@H](CC(N)=O)C(=O)N1)C(=O)NCC(N)=O | 4134 | 240 | 345 | 69 |  |  |  |  |  |  |  |  |  | 
5 | N=C(N)NCCCC(NC(=O)[C@@H]1CCCN1C(=O)[C@@H]1CSSCCC(=O)N[C@@H](Cc2ccc(O)cc2)C(=O)N[C@@H](Cc2ccccc2)C(=O)N[C@@H](CCC(N)=O)C(=O)N[C@@H](CC(N)=O)C(=O)N1)C(=O)NCC(N)=O (single isomer, unassigned) [DESMOPRESSIN] | 1400 | 395 | 160 | 29 |  |  |  |  |  |  |  |  |  | 
